# Compound activity as filed in PubChem.
# Cav32 inh = inhibitors of human Cav3.2 T-type calcium channel; Cav3.2-expressing cells, Fluo-4 calcium fluorescence FDSS; active compounds read low; B-score at 10 µM; 100,000 tested, 4% active;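 active means single-dose well whose peak fluorescence ratio is a statistical outlier from its plate by either plate-standardised score or position-corrected B-score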
# CYP2C9 inh = blocks human cytochrome P450 2C9; P11712; CYP2C9 Supersomes, luciferin-H conversion, luminescence; inhibition, % at 5 µM; 96,000 tested, 20% active;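 active means blocking of liver enzyme CYP2C9 beyond about 50% at 5 µM, limit read from the data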
# Target sequence (P11712 whole entry, looked up): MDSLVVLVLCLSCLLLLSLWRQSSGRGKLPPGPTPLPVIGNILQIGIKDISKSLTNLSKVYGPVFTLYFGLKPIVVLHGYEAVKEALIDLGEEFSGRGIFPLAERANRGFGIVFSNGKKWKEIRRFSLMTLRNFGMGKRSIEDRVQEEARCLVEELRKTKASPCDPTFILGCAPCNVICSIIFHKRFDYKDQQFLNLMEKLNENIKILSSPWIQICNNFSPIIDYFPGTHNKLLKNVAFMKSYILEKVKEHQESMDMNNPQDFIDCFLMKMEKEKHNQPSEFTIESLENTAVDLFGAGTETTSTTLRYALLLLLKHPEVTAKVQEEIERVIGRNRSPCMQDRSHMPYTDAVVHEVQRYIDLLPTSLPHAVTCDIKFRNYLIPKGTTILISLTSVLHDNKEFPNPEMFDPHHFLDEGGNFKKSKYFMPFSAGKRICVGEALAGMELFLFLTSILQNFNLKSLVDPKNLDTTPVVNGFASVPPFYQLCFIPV
# CYP2C19 inhib = human CYP2C19 inhibition | P33261 | CYP2C19 Supersomes, luciferin-H EGE luminescence, 30 min | inhibition, % at 5 µM | 96,000 tested, 21% active | AID 778;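 active means CYP2C19 inhibition above a set limit at 5 µM in the primary screen, cut at about 50% in these data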
# Rev-RRE block = inhibitors of HIV-1 Rev-RRE RNA interaction; inhibition, % at 8 µM; Rev peptide-RRE RNA binding, FRET; 97,000 tested, 0.79% active; P05866;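 active means inhibition above the screen-wide mean plus 3 SD, cut at about 35% in these data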
#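 Test system: Cy5-tagged RRE RNA duplex with fluorescein-tagged Rev peptide; Probe or stimulus: labelled Rev peptide; Schedule: 5 min preincubation and 15 min binding, 25 °C; Signal: FRET fluorescence readout; Evaluation: % inhibition from 671/540 nm acceptor-to-donor ratio, scaled between controls; Control set: DMSO and neomycin B.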
# CYP2C19 activ = increases human CYP2C19 enzyme activity. recombinant CYP2C19, luciferin-H EGE luminescence; active compounds read high; 0 = fully inhibited enzyme, 1 = untreated enzyme. 96,000 tested, under 10 active. activation factor at 5 µM;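 active means activation factor of at least 2 at 5 µM in the primary screen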
# CYP2C9 activ = CYP2C9 (human) activation | recombinant CYP2C9, luciferin-H conversion, luminescence; active compounds read high; factor 1 = untreated enzyme, 0 = blocked | AID 1024 | 96,000 tested, 1.4% active | activation factor at 5 µM;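 active means activation factor of 2 or more for CYP2C9 at a 5 µM dose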
# Numbers stand for hits; i = inactive; nt = no result given; [ ] = dose if it differs, or a comment. Hits are enriched below; roughly 27% of the tested compounds scored in any of these assays.
SMILES,Cav32 inh,CYP2C9 inh,CYP2C19 inhib,Rev-RRE block,CYP2C19 activ,CYP2C9 activ
Cc1ccc(-c2nc3ccccc3c(=O)n2CCCn2ccnc2)cc1,i,i,i,i,i,i
COc1ccc(Cl)cc1N1Cc2ccccc2C1,i,i,i,i,i,i
CCCCCC(C)n1[nH]c(=O)c2c(C)cc(C)nc21 (stereo unspecified),nt,66,98,i,i,i
CCOc1ccc(NCC(=O)Nc2ccc(Cl)cc2C)cc1,i,nt,nt,i,nt,nt
CCCCC(CC)C(=O)Nc1ccccc1C#N (stereo unspecified),i,i,53,i,i,i
Cc1cc2ncc(-c3ncc(C(F)(F)F)cc3Cl)cn2n1,i,i,i,i,i,i
COC(=O)c1ccc(Cn2nc(C)c(Br)c2C)cc1,i,70,99,i,i,i
Nc1c(C(=O)Nc2ccccc2F)sc2nc(Cc3ccccc3)cc(C(F)(F)F)c12,-3.4,i,i,82[fluorescence artefact?],i,i
CCn1cc(C(=O)OCC(=O)OC2CC(C)CCC2C(C)C)c(=O)c2ccc(C)nc21 (stereo unspecified),-6.38,i,74.6,i,i,i
Clc1cccc(Cl)c1C1=NOC(c2nnc(-c3ccccc3)o2)C1 (stereo unspecified),i,nt,nt,nt,nt,nt
Cc1ccc(C)c(N2CCN(S(=O)(=O)c3ccc4c(c3)OCCO4)CC2)c1,i,90,81,i,i,i
Brc1ccc(-c2cnc(-c3cccs3)o2)cc1,i,59,i,i,i,i
O=C(NC(=O)c1ccncc1)NC(c1ccccc1)c1ccccc1,i,i,i,i,i,i
c1ccc(-c2nnc(-c3c[nH]c4ccccc34)nc2-c2ccccc2)cc1,i,99,i,i,i,i
Cc1ccc(-c2nn3c(C)nnc3s2)cc1NC(=O)c1cccs1,i,i,i,i,i,i
O=C(CSc1nnnn1C1CCCCC1)NCc1ccc2c(c1)OCO2,i,92,92,i,i,i
C=CCN(CC=C)C(=S)Nc1ccccc1,i,i,i,i,i,i
CCOc1ccc(-n2c(COc3ccccc3)nnc2SCC(N)=O)cc1,i,i,75.6,i,i,i
C=CCn1c(Cc2ccc(OC)cc2)nnc1SCc1nc2ccccc2c(=O)[nH]1,i,i,i,i,i,i
CC(C)(C)c1nnc(NC(=O)NS(=O)(=O)c2ccccc2)s1,i,i,i,i,i,i
O=c1c2ccccc2oc2nc3ccn(Cc4ccncc4)c(=O)c3cc12,i,59.1,i,i,i,i
COc1ccc(C2CCCN2C(=O)Nc2ccc(Cl)cc2)cc1OC (stereo unspecified),i,i,72.8,i,i,i
Cc1ccc(CN(Cc2cc3cccc(C)c3[nH]c2=O)C(=O)N(C)C)cc1,i,i,52,nt,i,i
CCC(CC)C(=O)N(CCc1ccc(OC)cc1)Cc1nc2ccccc2c(=O)[nH]1,i,i,i,i,i,i
Cc1[nH]c(C)c2c(=O)n(-c3ccccc3)ncc12,i,i,i,i,i,i
SMILES,Cav32 inh,CYP2C9 inh,CYP2C19 inhib,Rev-RRE block,CYP2C19 activ,CYP2C9 activ
CCN(Cc1ccccc1)Cc1cc(OC)cc(OC)c1,i,i,95,i,i,i
CN1CCc2nc(NC(=O)c3cccc(S(=O)(=O)N4CCc5ccccc54)c3)sc2C1,i,i,i,i,i,i
CC(c1nnc(SCC(=O)NC(=O)NCc2ccco2)n1-c1ccc(Cl)cc1)N(C)C (stereo unspecified),i,i,i,i,i,i
Cc1ccc(-c2nnc(-c3ccccc3S(=O)(=O)Cc3ccc(Cl)cc3)o2)cc1,i,i,i,i,i,i
CC1CCN(C(=O)C2(NC(=O)Nc3cccc(F)c3)CCCCC2)CC1,i,nt,nt,i,nt,nt
O=C(O)[C@@H](O)c1ccccc1,i,nt,nt,nt,nt,nt
C=C1CCN([C@@H](Cc2ccccc2)C(=O)NCCC(C)C)S(=O)(=O)c2ccccc21,i,nt,nt,nt,nt,nt
COc1ccc(CCn2c(C)cc(C(=O)CSc3nnnn3-c3ccccc3)c2C)cc1OC,i,i,i,i,i,2.1
COc1ccc(CNC(=O)C2CCCN(S(=O)(=O)c3cnc[nH]3)C2)cc1 (stereo unspecified),i,i,77.6,i,i,i
COc1ccc(-c2nc3c(c(=O)n(C)c(=O)n3C)n2CC2CC(c3ccccc3)=NO2)cc1OC (stereo unspecified),3.4,nt,nt,i,nt,nt
